According to ChEMBL document CHEMBL3045256, “Design, synthesis, structure, and acaricidal/insecticidal activity of novel spirocyclic tetronic acid derivatives containing an oxalyl moiety” (2011):

Tests used:
Assay type in all cases: functional
Tetranychus cinnabarinus [1] = assay: Acaricidal activity against larvae of Tetranychus cinnabarinus (carmine spider mite) in sieva bean leaves assessed as mortality at 5 mg/kg at 25 +/-1 degC treated for 3 secs measured after 4 days; settings: 96 h
Ostrinia nubilalis = assay: Stomach toxicity against third-instar larval stage of Ostrinia nubilalis (European corn borer) in corn leaves assessed as mortality at 600 mg/kg at 25 +/-1 degC treated for 3-5 secs before larval infestation after 4 days by leaf-dip method; settings: 96 h
How it was run: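 Corn leaf disks (about 5 cm) were dipped for 3–5 s and air-dried. Each disk was placed in a 7 cm glass vessel with 10 third-instar corn borer larvae. Percentage mortality was scored 4 days after treatment. Controls were acetone-treated leaves. Run at 25 ± 1 °C.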

Tetranychus cinnabarinus [2] = assay: Acaricidal activity against eggs of Tetranychus cinnabarinus (carmine spider mite) in sieva bean leaves assessed as mortality at 2.5 mg/kg at 25 +/-1 degC treated for 3 secs measured after 4 days; settings: 96 h
Mythimna separata [3] = assay: Stomach toxicity against fourth-instar larval stage of Mythimna separata (Oriental armyworm) in compound-pretreated corn leaves assessed as mortality at 600 mg/kg at 25 +/-1 degC after 4 days
How it was run: (§1)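 Foliar application to oriental armyworm. Single corn leaves were laid on moistened filter paper in Petri dishes. Bioassays were run at 25 ± 1 °C.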

Tetranychus cinnabarinus [4] = assay: Acaricidal activity against larvae of Tetranychus cinnabarinus (carmine spider mite) in sieva bean leaves assessed as mortality at 10 mg/kg at 25 +/-1 degC treated for 3 secs measured after 4 days; settings: 96 h
Tetranychus cinnabarinus [5] = assay: Acaricidal activity against eggs of Tetranychus cinnabarinus (carmine spider mite) in sieva bean leaves assessed as mortality at 5 mg/kg at 25 +/-1 degC treated for 3 secs measured after 4 days; settings: 96 h
Helicoverpa armigera = assay: Stomach toxicity against third-instar larval stage of Helicoverpa armigerain compound-pretreated corn leaves assessed as mortality at 600 mg/kg at 25 +/-1 degC after 4 days by leaf-dip method
How it was run: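 Leaf-dip assay on cotton bollworm. Corn leaves were dipped in test solution and air-dried. The treated pieces were placed individually into 24-hole boxes. Run at 25 ± 1 °C.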

Tetranychus cinnabarinus [6] = assay: Acaricidal activity against eggs of Tetranychus cinnabarinus (carmine spider mite) in sieva bean leaves assessed as mortality at 0.25 mg/kg at 25 +/-1 degC treated for 3 secs measured after 4 days; settings: 96 h
Tetranychus cinnabarinus [7] = assay: Acaricidal activity against eggs of Tetranychus cinnabarinus (carmine spider mite) in sieva bean leaves assessed as mortality at 0.5 mg/kg at 25 +/-1 degC treated for 3 secs measured after 4 days; settings: 96 h
Tetranychus cinnabarinus [8] = assay: Acaricidal activity against larvae of Tetranychus cinnabarinus (carmine spider mite) in sieva bean leaves assessed as mortality at 2.5 mg/kg at 25 +/-1 degC treated for 3 secs measured after 4 days; settings: 96 h
Plutella xylostella = assay: Stomach toxicity against third-instar larval stage of Plutella xylostella (diamondback moth) in cabbage leaves assessed as mortality at 200 mg/kg at 25 +/-1 degC treated for 3 secs before larval infestation after 4 days by leaf-dip method; settings: 96 h
How it was run: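 Cabbage leaf disks (6 cm × 2 cm) were dipped in test solution for 3 s and air-dried. Each disk was placed in a glass tube and given seven third-instar diamondback moth larvae. Percentage mortality was scored after 4 days. Controls were water and dimethylformamide. Each treatment was done three times at 25 ± 1 °C.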

Tetranychus cinnabarinus [9] = assay: Acaricidal activity against larvae of Tetranychus cinnabarinus (carmine spider mite) in sieva bean leaves assessed as mortality at 1 mg/kg at 25 +/-1 degC treated for 3 secs measured after 4 days; settings: 96 h
Tetranychus cinnabarinus [10] = assay: Acaricidal activity against eggs of Tetranychus cinnabarinus (carmine spider mite) in sieva bean leaves assessed as mortality at 1 mg/kg at 25 +/-1 degC treated for 3 secs measured after 4 days; settings: 96 h
Tetranychus cinnabarinus [11] = assay: Acaricidal activity against larvae of Tetranychus cinnabarinus (carmine spider mite) in sieva bean leaves assessed as mortality at 0.5 mg/kg at 25 +/-1 degC treated for 3 secs measured after 4 days; settings: 96 h
Tetranychus cinnabarinus [12] = assay: Acaricidal activity against eggs of Tetranychus cinnabarinus (carmine spider mite) in sieva bean leaves assessed as mortality at 25 +/-1 degC treated for 3 secs measured after 4 days
Tetranychus cinnabarinus [13] = assay: Acaricidal activity against eggs of Tetranychus cinnabarinus (carmine spider mite) in sieva bean leaves assessed as mortality at 0.05 mg/kg at 25 +/-1 degC treated for 3 secs measured after 4 days; settings: 96 h
Tetranychus cinnabarinus [14] = assay: Acaricidal activity against eggs of Tetranychus cinnabarinus (carmine spider mite) in sieva bean leaves assessed as mortality at 0.1 mg/kg at 25 +/-1 degC treated for 3 secs measured after 4 days; settings: 96 h
Mythimna separata [15] = assay: Stomach toxicity against fourth-instar larval stage of Mythimna separata (Oriental armyworm) in compound-pretreated corn leaves assessed as mortality at 100 mg/kg at 25 +/-1 degC after 4 days; how it was run: as §1
Mythimna separata [16] = assay: Stomach toxicity against fourth-instar larval stage of Mythimna separata (Oriental armyworm) in compound-pretreated corn leaves assessed as mortality at 50 mg/kg at 25 +/-1 degC after 4 days; how it was run: as §1
Tetranychus cinnabarinus [17] = assay: Toxicity ratio of spiromesifen LC50 to compound LC50 for eggs of Tetranychus cinnabarinus (carmine spider mite) treated for 3 secs measured after 4 days

Row | SMILES | mortality at 5 mg/kg (Tetranychus cinnabarinus [1]) | mortality at 600 mg/kg (Ostrinia nubilalis) | mortality at 2.5 mg/kg (Tetranychus cinnabarinus [2]) | mortality at 600 mg/kg (Mythimna separata [3]) | mortality at 10 mg/kg (Tetranychus cinnabarinus [4]) | mortality at 5 mg/kg (Tetranychus cinnabarinus [5]) | mortality at 600 mg/kg (Helicoverpa armigera) | mortality at 0.25 mg/kg (Tetranychus cinnabarinus [6]) | mortality at 0.5 mg/kg (Tetranychus cinnabarinus [7]) | mortality at 2.5 mg/kg (Tetranychus cinnabarinus [8]) | mortality at 200 mg/kg (Plutella xylostella) | mortality at 1 mg/kg (Tetranychus cinnabarinus [9]) | mortality at 1 mg/kg (Tetranychus cinnabarinus [10]) | mortality at 0.5 mg/kg (Tetranychus cinnabarinus [11]) | LC50 (Tetranychus cinnabarinus [12]) | mortality at 0.05 mg/kg (Tetranychus cinnabarinus [13]) | mortality at 0.1 mg/kg (Tetranychus cinnabarinus [14]) | mortality at 100 mg/kg (Mythimna separata [15]) | mortality at 50 mg/kg (Mythimna separata [16]) | RatioLC50 (Tetranychus cinnabarinus [17])
1 | Cc1cc(C)c(C2=C(OC(=O)C(=O)N3CCCC3)C3(CCCC3)OC2=O)c(C)c1 | 0% | 30% | 30% | 40% | 40% | 70% | 30% |  |  |  |  |  |  |  |  |  |  |  |  | 
2 | Cc1cc(C)c(C2=C(OC(=O)C(=O)N(C)c3ccccc3)C3(CCCC3)OC2=O)c(C)c1 | 70% | 30% | 100% | 80% | 80% | 100% | 50% | 50% | 100% | 40% | 70% | 0% | 100% |  |  |  |  |  |  | 
3 | CCN(C(=O)C(=O)OC1=C(c2c(C)cc(C)cc2C)C(=O)OC12CCCC2)c1ccccc1 | 100% | 40% | 100% | 40% | 100% | 100% | 40% | 30% | 50% | 90% |  | 80% | 90% | 60% |  |  |  |  |  | 
4 | CCN(C(=O)C(=O)OC1=C(c2c(C)cc(C)cc2C)C(=O)OC12CCCC2)c1ccc(C)cc1C | 100% | 20% | 90% | 30% | 100% | 100% | 20% |  | 30% | 90% |  | 60% | 70% | 20% |  |  |  |  |  | 
5 | CCN(C(=O)C(=O)OC1=C(c2c(C)cc(C)cc2C)C(=O)OC12CCCC2)c1ccc(Br)cc1 | 100% | 40% | 100% | 80% | 100% | 100% | 30% | 40% | 60% | 100% |  | 90% | 90% | 50% |  |  |  |  |  | 
6 | CCN(C(=O)C(=O)OC1=C(c2c(C)cc(C)cc2C)C(=O)OC12CCCC2)c1ccc(C(F)(F)F)cc1 | 100% | 30% | 90% | 50% | 100% | 100% | 10% | 60% | 80% | 80% |  | 50% | 90% | 40% |  |  |  |  |  | 
7 | CCOC(=O)C(=O)OC1=C(c2c(C)cc(C)cc2C)C(=O)OC12CCCC2 | 0% | 20% |  | 80% | 50% | 20% | 10% |  |  |  | 70% |  |  |  |  |  |  |  |  | 
8 | Cc1cc(C)c(C2=C(OC(=O)CC(C)(C)C)C3(CCCC3)OC2=O)c(C)c1 [SPIROMESIFEN] | 100% | 60% | 100% |  | 100% | 100% | 50% | 60% | 90% | 100% | 70% | 90% | 90% | 90% | 0.1567 mg/kg | 0% | 20% | 100% | 60% | 1
